In the library only some 3% were active in any assay of this set; here they are far more common.
sEH inhibitor: inhibitors of human soluble epoxide hydrolase; recombinant human sEH enzymatic activity assay; 0.34% of 91,000 active; inhibition, % at 2 µM; AID 707; in the data active means inhibition above about 80%
Target sequence (P34913 whole entry, looked up): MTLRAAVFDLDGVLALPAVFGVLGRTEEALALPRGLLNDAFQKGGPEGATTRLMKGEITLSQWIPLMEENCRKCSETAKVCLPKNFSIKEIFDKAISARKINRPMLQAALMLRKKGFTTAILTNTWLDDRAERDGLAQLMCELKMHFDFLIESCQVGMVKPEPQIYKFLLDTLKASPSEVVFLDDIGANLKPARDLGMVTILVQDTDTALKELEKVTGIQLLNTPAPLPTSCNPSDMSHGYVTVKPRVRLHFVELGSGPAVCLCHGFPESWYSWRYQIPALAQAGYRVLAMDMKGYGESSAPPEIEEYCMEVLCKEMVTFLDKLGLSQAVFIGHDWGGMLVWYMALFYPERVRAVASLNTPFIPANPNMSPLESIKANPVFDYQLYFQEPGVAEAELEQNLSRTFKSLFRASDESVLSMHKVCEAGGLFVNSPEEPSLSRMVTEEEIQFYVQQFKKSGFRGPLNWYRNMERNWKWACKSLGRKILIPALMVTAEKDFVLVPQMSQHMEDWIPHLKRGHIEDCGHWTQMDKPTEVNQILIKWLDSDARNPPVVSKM
Measles CPE: protection of cells from measles virus. Measles virus-infected cells, CPE protection, absorbance. protection (pct of control), % at 4 µM. AID 841. 1.5% of 140,000 active; in the data active means protection mostly above about 24%, no sharp cut-off; inactive means mostly below about 26%
Yeast life ext: extends the lifespan of yeast; inhibition of the nicotinamide effect, % at 10 µM; AID 775; S. cerevisiae growth with nicotinamide, OD615; deaD strain in restrictive glucose medium; 0.68% of 130,000 active;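 active means inhibition above a set limit, placed 3 SD over the median of all compounds, cut at about 26% in these data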
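Buffer or medium: CSMM-D glucose medium, restrictive; test system: modified budding yeast, DeaD strain; compound: single dose 10 µM compound, 0.25% DMSO; schedule: culture preincubation 4 h, compound exposure 48 h, both 30 °C; detection: optical density (absorbance) at 615 nm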
BB579 growth dn: reduces growth of yeast BB579 in restrictive medium. inhibition, % at 10 µM. 0.51% of 140,000 active. S. cerevisiae BB579 growth, OD615, 48 h. AID 804;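 active means inhibition above a set limit, 3 SD over the mean compound inhibition, cut at about 44% in these data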
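Test system: Saccharomyces cerevisiae DeaD strain BB579, replicative lifespan model yeast | Buffer or medium: Restrictive CSMM-D medium | Doses: One dose, 10 µM compound with 0.25% DMSO | Incubation: 48 h exposure, 30 °C | Detection: Culture absorbance at 615 nm | Control set: Amphotericin B at 10 µg/mL as positive control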
SDO1 yeast rescue: compounds rescuing growth of sdo1-depleted yeast, bone marrow failure model; S. cerevisiae sdo1-depleted JHY4D growth rescue, OD600 30 h; active compounds read high; pdr5 snq2 efflux-pump mutant strain; z-score at 10 µM; AID 817; 0.21% of 140,000 active;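 active means z-score above 3 at both the 24 hr and the 30 hr optical density reads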
sEH activator: soluble epoxide hydrolase (human) activation. P34913. purified human sEH enzymatic activity, activator screen. activation, % at 2 µM. 0.04% of 91,000 active; in the data active means activation above about 37%
Each line names hits and unclear results; the compound was inactive in the other large screens.

Cc1ccnc(NS(=O)(=O)c2ccc(NS(=O)(=O)c3ccccc3)cc2)n1	none (no result: Yeast life ext)
O=C1CC(c2ccccc2)n2nc(N3C(=O)CCC3=O)nc2N1 (stereo not drawn)	Measles CPE 52 (no result: sEH inhibitor, sEH activator)
c1ccc(Cn2nnc3c(Nc4ccc5c(c4)OCO5)nc(C4CC4)nc32)cc1	none (no result: sEH inhibitor, sEH activator)
CC1CCCCN1C(=O)Cn1cc(/C=C2/C(=O)Nc3ccccc32)c2ccccc21 (stereo not drawn)	none
O=C(COc1ccc(Cl)cc1Cl)NCc1ccncc1	none
CC1(C)CC(=O)C2=C(C1)NCN(Cc1ccccc1)C2	sEH activator 46
NC(=O)Cc1ccc(Nc2nnc(-c3ccc(O)cc3)c3ccccc23)cc1	none (no result: sEH inhibitor, sEH activator)
Cc1cc(C)c2cc(C#N)c(N3CCCC3)nc2c1	Measles CPE 38
COc1cccc(NC(=O)CCC(=O)NCc2ccco2)c1	Measles CPE 86
C#CCn1c(S(=O)(=O)Cc2ccc(F)cc2)nc(-c2ccccc2)c1-c1ccccc1	Measles CPE 52
COc1ccc(CCNS(=O)(=O)c2ccc3c(c2)CCN3C(=O)C2CC2)cc1OC	none (no result: sEH inhibitor, sEH activator)
COCCNC(=O)c1ccccc1-c1ccccc1C(=O)O	none
Cc1ccc(CSCC(=O)N/N=C/c2sccc2C)cc1	none
O=c1oc2ccccc2c(N2CCCCC2)c1[N+](=O)[O-]	none (no result: sEH inhibitor, sEH activator)
CC(c1ccco1)N(C(=O)c1ccccc1NS(=O)(=O)c1cc([N+](=O)[O-])ccc1Cl)c1ccccn1 (stereo not drawn)	Yeast life ext 59 (no result: sEH inhibitor, sEH activator)
Cc1ccc(NC(=O)NC(=O)CSc2nnc(-c3ccc(Cl)cc3Cl)n2N)c(C)c1	none (no result: sEH inhibitor, sEH activator)
CCCC(=NCCc1c(C)[nH]c2ccccc12)C1=C(O)CC(c2ccccc2)CC1=O (stereo not drawn)	none (no result: sEH inhibitor, sEH activator)
COC(=O)c1ccc(/C=C/C(=O)c2ccc(OC)c(OC)c2)cc1	none
CCn1c(COc2ccc(C)cc2)nnc1SCC(=O)Nc1cc(OC)ccc1OC	Measles CPE 49
O=C(c1ccccc1)C1CCc2occc2C1=O (stereo not drawn)	none
CN(C)C(=C(C#N)C#N)N1CCN(c2ccc(Cl)c(Cl)c2)CC1	none
CC(=O)[C@H]1[C@@H]2C(=O)N(c3cccc(Cl)c3)C(=O)[C@@H]2[C@H]2c3ccccc3C=CN21	none (no result: sEH inhibitor, sEH activator)
Cc1cc2c(c(=O)o1)C(C13C=CC(CC1)C3)C(C#N)=C(N)O2 (stereo not drawn)	Measles CPE 31
Cc1ccc(S(=O)(=O)N2CCCN(c3nc4cc(C)ccc4cc3C#N)CC2)cc1	none (no result: Yeast life ext)
C=CCn1c(=O)[nH]c2cc(C(=O)N3CCN(c4cccc(Cl)c4)CC3)ccc2c1=O	none (no result: sEH inhibitor, sEH activator)
CCOc1cc(/C=C(/C#N)C(=O)Nc2ccc(O)cc2)cc(Br)c1O	none
Cc1cc2cc(CNC(=O)c3ccc(S(=O)(=O)N4CCCCC4)cc3)ccc2[nH]1	Measles CPE 35
O=C(Nc1cccc(Cl)c1)C1C2CCC3C(CCC21)C3(Cl)Cl (stereo not drawn)	none (no result: sEH inhibitor, sEH activator)
CCOc1nc(C#N)nc(N2CCCCC2)n1	Measles CPE 36 (no result: sEH inhibitor, sEH activator)
Clc1cc2nc3ccccn3c2cc1Cl	BB579 growth dn 43
O=C(Nc1ccccc1Cl)c1ccccc1Cl	none
O=C(NC(=S)Nc1ccccc1)c1ccc(-c2ccccc2)cc1	none (no result: sEH inhibitor, sEH activator)
O=[N+]([O-])c1cccc(/C=N/n2cnnc2)c1O	BB579 growth dn 76 (no result: sEH inhibitor, sEH activator)
Cc1nc(N2CCOCC2)c2oc3ccccc3c2n1	none
CCCN1CN(Cc2ccccc2)CC2=C1CC(C)(C)CC2=O	none
COc1ccc(Nc2nc3ccccc3n3nnnc23)cc1	none
CC1CCCC(n2c(=S)[nH]c3ccccc3c2=O)C1C (stereo not drawn)	Measles CPE 32 (no result: sEH inhibitor, sEH activator)
COC(=O)c1sc(S(=O)(=O)Nc2ccc(Br)cc2)c(C(=O)OC)c1C	Yeast life ext 42 (no result: sEH inhibitor, sEH activator)
CCN=c1scc(-c2cccs2)n1/N=C/c1cc(OC)ccc1O	none (no result: sEH inhibitor, sEH activator)
NC(=O)C1CCN(C(=O)OCc2ccccc2)CC1	none
CCC1(C)CC(c2csc(N)n2)CCO1 (stereo not drawn)	Measles CPE 65
CC1=C(OC(=O)C(C)(C)C)C(C)(C)C(c2ccccc2)OC1=O (stereo not drawn)	none (no result: sEH inhibitor, sEH activator)
Cc1ccoc1C(=O)NCc1occc1C(=O)O	Measles CPE 41 (no result: sEH inhibitor, sEH activator)
CC(c1ccco1)N(C(=O)c1ccccc1NS(=O)(=O)c1cccc([N+](=O)[O-])c1)c1ccccn1 (stereo not drawn)	Yeast life ext 34 (no result: sEH inhibitor, sEH activator)
O=C(NC(Cc1c[nH]c2ccccc12)C(=O)Nc1ccc(OC(F)(F)F)cc1)c1cccs1 (stereo not drawn)	Measles CPE 52 (no result: sEH inhibitor, sEH activator)
Cc1cccc(C(=O)NNC(=O)CCC(=O)Nc2cccc(Cl)c2C)c1	Measles CPE 35 (no result: sEH inhibitor, sEH activator)
Cc1cc(Cl)ccc1OCC(=O)NCc1ccncc1	Measles CPE 48
COc1ccc(CCN(Cc2cccs2)S(=O)(=O)c2ccc(S(=O)(=O)N(C)C3CCCCC3)cc2)cc1OC	none (no result: sEH inhibitor, sEH activator)
CC(=O)Oc1c(C(=O)c2nnc(C)o2)c(=O)n(C)c2ccccc12	Yeast life ext 54 (no result: sEH inhibitor, sEH activator)
CCOC(=O)Cn1c(S(=O)(=O)Cc2cccc(F)c2)nc(-c2ccccc2)c1-c1ccccc1	Measles CPE 31
Cc1cc(N=Cc2c(O)ccc3cc(Br)ccc23)no1	none (no result: sEH inhibitor, sEH activator)
CC1(C)CC2c3cccc(C(=O)O)c3C(=O)N2c2c1ccc1ccccc21 (stereo not drawn)	Yeast life ext 48 (no result: sEH inhibitor, sEH activator)
COC(=O)c1cc(=O)n(CCc2ccc(OC)c(OC)c2)c(=Nc2ccc(F)c(Cl)c2)s1	none
COC(=O)c1sc(S(=O)(=O)Nc2ccc3cn[nH]c3c2)c(C(=O)OC)c1C	none
O=c1c2c3c(sc2nc2n1CCC2)CCC3	Measles CPE 36
N#C/C(=C(/O)CN1CCCCC1)c1nc(-c2ccc(Cl)cc2)cs1	Measles CPE 81
Cc1ccc(OCC(=O)Nc2ccc(C)c(S(=O)(=O)N3CCCCC3)c2)c([N+](=O)[O-])n1	none (no result: sEH inhibitor, sEH activator)
COc1ccc(/C=N/NC(=O)CCc2c(C)n[nH]c2C)cc1O	none
COc1ccc(N(CC(=O)NC(C)C)S(=O)(=O)c2ccc(NC(C)=O)cc2)cc1	none
O=C(NC(=S)Nc1nc2c(s1)CCCC2)c1ccc(C(=O)c2ccccc2)cc1	none (no result: sEH inhibitor, sEH activator)
O=[N+]([O-])c1cc(S(=O)(=O)N2CCCCCC2)ccc1F	Yeast life ext 66 (no result: sEH inhibitor, sEH activator)
CN1CCN(C(=O)CSc2ccc(C(F)(F)F)cc2[N+](=O)[O-])CC1	Yeast life ext 30 (no result: sEH inhibitor, sEH activator)
CCOC(=O)C1=C(C)NC(C)=C(C(=O)OCC)C1c1nc2ccccc2[nH]1	none (no result: Measles CPE, Yeast life ext, BB579 growth dn, SDO1 yeast rescue)
Cc1cc(C(=O)NCc2cccnc2)cs1	none
N/C(Cc1ccc(Cl)cc1Cl)=N\OC(=O)c1cccs1	BB579 growth dn 100
COCCCNC(=O)c1ccc([N+](=O)[O-])c(Cl)c1	Measles CPE 36 (no result: sEH inhibitor, sEH activator)
COc1cc(NC(=O)CN2C(=O)NC(c3ccccc3)(c3ccccc3)C2=O)c(C)cc1[N+](=O)[O-]	none (no result: sEH inhibitor, sEH activator)
Oc1cccc(C=NCc2ccccc2)c1O	BB579 growth dn 98 (no result: sEH inhibitor, sEH activator)
O=C(COc1ccc(Cl)cc1Cl)NNC(=S)Nc1ccc(F)cc1	none
